According to ChEMBL document CHEMBL1152972, “Rearranged prenylated C6-C3 compounds and a highly oxygenated seco-prezizaane-type sesquiterpene from the stem bark of Illicium oligandrum” (2009):
Calls of active or inactive are those of the source. The rule behind the calls is not given here.

Test system: Bel-7402
Experiment: Cytotoxicity against human Bel7402 cells
Assay type: functional, cell-based

Structure (SMILES)	Activity
C=CCC1=C[C@]2(O)C[C@H](C(C)(C)O)OC2=CC1=O	inactive
C=CC[C@@H]1C[C@]2(O)C[C@H](C(C)(C)O)OC2=CC1=O [ILLIFUNONE C]	inactive
C=CC[C@H]1C[C@]2(O)C[C@H](C(C)(C)O)OC2=CC1=O [ILLIFUNONE D]	inactive
C=CCC1=C[C@]2(O)C[C@@H](O)C(C)(C)[C@H](C1=O)C2=O [ILLIOLIGANONE A]	inactive
C=CC[C@@]12C=C(C[C@H](O)C(C)(C)O)C(=O)C=C1OCO2 [ILLIOLIGANONE B]	inactive
C=CC[C@]1(C[C@H](O)C(C)(C)O)C=C2OCOC2=CC1=O [ILLIOLIGANONE C]	inactive
C[C@@H]1CC[C@@]2(O)[C@]13C[C@@H](OC(=O)[C@@H]3O)[C@@]1(O)C(=O)OC[C@@]21C [NEOMAJUCIN]	inactive
CO[C@]12OC[C@@]3(C)[C@@]4(O)CC[C@@H](COC(=O)c5ccccc5)[C@]4(C[C@@H](O1)[C@@]3(O)CO)[C@H]2O [OLIGANDRIORTHOLACTONE]	inactive

Test system: A549
Experiment: Cytotoxicity against human A549 cells
Assay type: functional, cell-based

Structure (SMILES)	Activity
C=CCC1=C[C@]2(O)C[C@H](C(C)(C)O)OC2=CC1=O	inactive
C=CC[C@@H]1C[C@]2(O)C[C@H](C(C)(C)O)OC2=CC1=O [ILLIFUNONE C]	inactive
C=CC[C@H]1C[C@]2(O)C[C@H](C(C)(C)O)OC2=CC1=O [ILLIFUNONE D]	inactive
C=CCC1=C[C@]2(O)C[C@@H](O)C(C)(C)[C@H](C1=O)C2=O [ILLIOLIGANONE A]	inactive
C=CC[C@@]12C=C(C[C@H](O)C(C)(C)O)C(=O)C=C1OCO2 [ILLIOLIGANONE B]	inactive
C=CC[C@]1(C[C@H](O)C(C)(C)O)C=C2OCOC2=CC1=O [ILLIOLIGANONE C]	inactive
C[C@@H]1CC[C@@]2(O)[C@]13C[C@@H](OC(=O)[C@@H]3O)[C@@]1(O)C(=O)OC[C@@]21C [NEOMAJUCIN]	inactive
CO[C@]12OC[C@@]3(C)[C@@]4(O)CC[C@@H](COC(=O)c5ccccc5)[C@]4(C[C@@H](O1)[C@@]3(O)CO)[C@H]2O [OLIGANDRIORTHOLACTONE]	inactive

Test system: not listed separately
Experiment: Antiinflammatory activity in rat PMNC assessed as inhibition of platelet activating factor-induced beta-glucuronidase release at 10 uM treated 15 mins before PAF challenge
Assay type: functional
Set-up: scale not given: the % may be the effect or the level left
Procedure, shortened: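 Rat PMN suspension (2.5 × 10^6 cells/mL) preincubated with sample (stock 0.1 M in DMSO, diluted in RPMI-1640) 15 min at 37 °C, then cytochalasin B 5 min, then PAF; stopped on ice after 10 min. Supernatant incubated with phenolphthalein glucuronic acid in 0.1 M HOAc buffer pH 4.6, 37 °C, 18 h; NaOH added, A550 read; inhibitory ratio versus PAF and control wells; ginkgolide B reference.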

Structure (SMILES)	Activity [%]
C=CCC1=C[C@]2(O)C[C@H](C(C)(C)O)OC2=CC1=O	4.8
C=CC[C@@H]1C[C@]2(O)C[C@H](C(C)(C)O)OC2=CC1=O [ILLIFUNONE C]	-9.4
C=CC[C@H]1C[C@]2(O)C[C@H](C(C)(C)O)OC2=CC1=O [ILLIFUNONE D]	18
C=CCC1=C[C@]2(O)C[C@@H](O)C(C)(C)[C@H](C1=O)C2=O [ILLIOLIGANONE A]	-7.7
C=CC[C@@]12C=C(C[C@H](O)C(C)(C)O)C(=O)C=C1OCO2 [ILLIOLIGANONE B]	33.8
C=CC[C@]1(C[C@H](O)C(C)(C)O)C=C2OCOC2=CC1=O [ILLIOLIGANONE C]	20.1
C[C@@H]1CC[C@@]2(O)[C@]13C[C@@H](OC(=O)[C@@H]3O)[C@@]1(O)C(=O)OC[C@@]21C [NEOMAJUCIN]	22.4
CO[C@]12OC[C@@]3(C)[C@@]4(O)CC[C@@H](COC(=O)c5ccccc5)[C@]4(C[C@@H](O1)[C@@]3(O)CO)[C@H]2O [OLIGANDRIORTHOLACTONE]	15.8

Test system: BGC-823
Experiment: Cytotoxicity against human BGC823 cells
Assay type: functional, cell-based

Structure (SMILES)	Activity
C=CCC1=C[C@]2(O)C[C@H](C(C)(C)O)OC2=CC1=O	inactive
C=CC[C@@H]1C[C@]2(O)C[C@H](C(C)(C)O)OC2=CC1=O [ILLIFUNONE C]	inactive
C=CC[C@H]1C[C@]2(O)C[C@H](C(C)(C)O)OC2=CC1=O [ILLIFUNONE D]	inactive
C=CCC1=C[C@]2(O)C[C@@H](O)C(C)(C)[C@H](C1=O)C2=O [ILLIOLIGANONE A]	inactive
C=CC[C@@]12C=C(C[C@H](O)C(C)(C)O)C(=O)C=C1OCO2 [ILLIOLIGANONE B]	inactive
C=CC[C@]1(C[C@H](O)C(C)(C)O)C=C2OCOC2=CC1=O [ILLIOLIGANONE C]	inactive
C[C@@H]1CC[C@@]2(O)[C@]13C[C@@H](OC(=O)[C@@H]3O)[C@@]1(O)C(=O)OC[C@@]21C [NEOMAJUCIN]	inactive
CO[C@]12OC[C@@]3(C)[C@@]4(O)CC[C@@H](COC(=O)c5ccccc5)[C@]4(C[C@@H](O1)[C@@]3(O)CO)[C@H]2O [OLIGANDRIORTHOLACTONE]	inactive

Test system: HCT-8
Experiment: Cytotoxicity against human HCT8 cells
Assay type: functional, cell-based

Structure (SMILES)	Activity
C=CCC1=C[C@]2(O)C[C@H](C(C)(C)O)OC2=CC1=O	inactive
C=CC[C@@H]1C[C@]2(O)C[C@H](C(C)(C)O)OC2=CC1=O [ILLIFUNONE C]	inactive
C=CC[C@H]1C[C@]2(O)C[C@H](C(C)(C)O)OC2=CC1=O [ILLIFUNONE D]	inactive
C=CCC1=C[C@]2(O)C[C@@H](O)C(C)(C)[C@H](C1=O)C2=O [ILLIOLIGANONE A]	inactive
C=CC[C@@]12C=C(C[C@H](O)C(C)(C)O)C(=O)C=C1OCO2 [ILLIOLIGANONE B]	inactive
C=CC[C@]1(C[C@H](O)C(C)(C)O)C=C2OCOC2=CC1=O [ILLIOLIGANONE C]	inactive
C[C@@H]1CC[C@@]2(O)[C@]13C[C@@H](OC(=O)[C@@H]3O)[C@@]1(O)C(=O)OC[C@@]21C [NEOMAJUCIN]	inactive
CO[C@]12OC[C@@]3(C)[C@@]4(O)CC[C@@H](COC(=O)c5ccccc5)[C@]4(C[C@@H](O1)[C@@]3(O)CO)[C@H]2O [OLIGANDRIORTHOLACTONE]	inactive

Test system: A2780
Experiment: Cytotoxicity against human A2780 cells
Assay type: functional, cell-based

Structure (SMILES)	Activity
C=CCC1=C[C@]2(O)C[C@H](C(C)(C)O)OC2=CC1=O	inactive
C=CC[C@@H]1C[C@]2(O)C[C@H](C(C)(C)O)OC2=CC1=O [ILLIFUNONE C]	inactive
C=CC[C@H]1C[C@]2(O)C[C@H](C(C)(C)O)OC2=CC1=O [ILLIFUNONE D]	inactive
C=CCC1=C[C@]2(O)C[C@@H](O)C(C)(C)[C@H](C1=O)C2=O [ILLIOLIGANONE A]	inactive
C=CC[C@@]12C=C(C[C@H](O)C(C)(C)O)C(=O)C=C1OCO2 [ILLIOLIGANONE B]	inactive
C=CC[C@]1(C[C@H](O)C(C)(C)O)C=C2OCOC2=CC1=O [ILLIOLIGANONE C]	inactive
C[C@@H]1CC[C@@]2(O)[C@]13C[C@@H](OC(=O)[C@@H]3O)[C@@]1(O)C(=O)OC[C@@]21C [NEOMAJUCIN]	inactive
CO[C@]12OC[C@@]3(C)[C@@]4(O)CC[C@@H](COC(=O)c5ccccc5)[C@]4(C[C@@H](O1)[C@@]3(O)CO)[C@H]2O [OLIGANDRIORTHOLACTONE]	inactive
